Results taken from ChEMBL document CHEMBL3603803, “Design and synthesis of dithiocarbamate linked β-carboline derivatives: DNA topoisomerase II inhibition with DNA binding and apoptosis inducing ability” (Bioorg Med Chem, 2015).
One block for each molecule: values may come before it. Active and inactive are the calls of the source. The rule behind the calls is not given here.

What was measured:
A549 = assay: Cytotoxicity against human A549 cells after 48 hrs by MTT assay; type: functional, cell-based; settings: A549, 48 h
Procedure, shortened: (§1)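 Human cancer cell lines (A549 lung, MCF-7 breast, DU-145 prostate, HeLa cervical) exposed to compounds for 48 h; 50% inhibitory concentration derived, average of three individual experiments; doxorubicin reference agent.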

MCF7 = assay: Cytotoxicity against human MCF7 cells after 48 hrs by MTT assay; type: functional, cell-based; settings: MCF7, 48 h; procedure, shortened: as §1
DU-145 [1] = assay: Cytotoxicity against human DU145 cells after 48 hrs by MTT assay; type: functional, cell-based; settings: DU-145, 48 h; procedure, shortened: as §1
HeLa = assay: Cytotoxicity against human HeLa cells after 48 hrs by MTT assay; type: functional, cell-based; procedure, shortened: as §1
[2] = target: DNA topoisomerase II (Homo sapiens) (UniProt P11388+Q02880); assay: Interfacial poisoning activity at DNA-topoisomerase 2 (unknown origin) using catenated kDNA as substrate assessed as linear DNA formation at 1 to 100 uM after 30 mins by agarose gel electrophoresis; type: protein assay
Procedure, shortened: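 Catenated DNA incubated with topo II and compound at 1, 10 and 100 µM; gel products scored for linear DNA (poison type) versus nicked circular/relaxed DNA retained in wells (catalytic inhibitor type); etoposide at 1, 10, 100 µM as control.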

DU-145 [3] = assay: Induction of apoptosis in human DU145 cells assessed as wrinkled cells at 0.5 uM after 48 hrs by Hoechst 33258 staining-based confocal microscopic analysis; type: functional, cell-based
Procedure, shortened: (§2)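 Hoechst H33258 staining of treated DU-145 cells at 0.5 µM; apoptotic cells (apoptotic bodies, condensation, nuclear fragmentation) counted by manual field quantification under the microscope, compared with control.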

DU-145 [4] = assay: Induction of apoptosis in human DU145 cells assessed as DNA fragmented cells at 0.5 uM after 48 hrs by Hoechst 33258 staining-based confocal microscopic analysis; type: functional, cell-based; procedure, shortened: as §2
Calf thymus DNA [5] = assay: Induction of DNA intercalation of calf thymus DNA at 1 uM by UV-vis spectrophotometric analysis; type: nucleic-acid assay; settings: Bos taurus
Calf thymus DNA [6] = assay: Binding affinity to calf thymus DNA surface at 1 uM by UV-vis spectrophotometric analysis; type: nucleic-acid assay; settings: Bos taurus
Calf thymus DNA [7] = assay: Induction of DNA intercalation of calf thymus DNA at 10 uM by spectrofluorimetric analysis; type: nucleic-acid assay; settings: Bos taurus
Procedure, shortened: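 Fluorescence titration: CT-DNA added to compound solution and quenching of compound emission peak monitored (617 or 567 nm, depending on compound).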

Calf thymus DNA [8] = assay: Stabilization of calf thymus DNA at 1:1 DNA to compound molar ratio by CD spectroscopic analysis; type: nucleic-acid assay; settings: Bos taurus
Procedure, shortened: (§3)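 CD spectra of CT-DNA with compound added at 10 µM to equal CT-DNA concentration (1:1), then raised to 1:2 DNA:ligand; positive band at 275 nm monitored.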

Calf thymus DNA [9] = assay: Stabilization of calf thymus DNA at 1:2 DNA to compound molar ratio by CD spectroscopic analysis; type: nucleic-acid assay; settings: Bos taurus; procedure, shortened: as §3
DU-145 [10] = assay: Cell cycle arrest in human DU145 cells assessed as accumulation at subG1 phase at 0.5 uM after 48 hrs by propidium iodide staining-based flow cytometric analysis (reference value: 6.52%); type: functional
DU-145 [11] = assay: Cell cycle arrest in human DU145 cells assessed as accumulation at subG1 phase at 1 uM after 48 hrs by propidium iodide staining-based flow cytometric analysis (reference value: 6.52%); type: functional
DU-145 [12] = assay: Cell cycle arrest in human DU145 cells assessed as accumulation at G0/G1 phase at 0.5 uM after 48 hrs by propidium iodide staining-based flow cytometric analysis (reference value: 85.94%); type: functional
DU-145 [13] = assay: Cell cycle arrest in human DU145 cells assessed as accumulation at G0/G1 phase at 1 uM after 48 hrs by propidium iodide staining-based flow cytometric analysis (reference value: 85.94%); type: functional
DU-145 [14] = assay: Cell cycle arrest in human DU145 cells assessed as accumulation at S phase at 0.5 uM after 48 hrs by propidium iodide staining-based flow cytometric analysis (reference value: 4.02%); type: functional
DU-145 [15] = assay: Cell cycle arrest in human DU145 cells assessed as accumulation at S phase at 1 uM after 48 hrs by propidium iodide staining-based flow cytometric analysis (reference value: 4.02%); type: functional
DU-145 [16] = assay: Cell cycle arrest in human DU145 cells assessed as accumulation at G2/M phase at 0.5 uM after 48 hrs by propidium iodide staining-based flow cytometric analysis (reference value: 1.97%); type: functional
DU-145 [17] = assay: Cell cycle arrest in human DU145 cells assessed as accumulation at G2/M phase at 1 uM after 48 hrs by propidium iodide staining-based flow cytometric analysis (reference value: 1.97%); type: functional
DU-145 [18] = assay: Induction of apoptosis in human DU145 cells assessed as necrotic cells at 0.5 uM after 48 hrs by annexin V-FITC/propidium iodide staining-based flow cytometric analysis (reference value: 0.1%); type: functional
DU-145 [19] = assay: Induction of apoptosis in human DU145 cells assessed as necrotic cells at 1 uM after 48 hrs by annexin V-FITC/propidium iodide staining-based flow cytometric analysis (reference value: 0.1%); type: functional
DU-145 [20] = assay: Induction of apoptosis in human DU145 cells assessed as late apoptotic cells at 0.5 uM after 48 hrs by annexin V-FITC/propidium iodide staining-based flow cytometric analysis (reference value: 1.52%); type: functional
DU-145 [21] = assay: Induction of apoptosis in human DU145 cells assessed as late apoptotic cells at 1 uM after 48 hrs by annexin V-FITC/propidium iodide staining-based flow cytometric analysis (reference value: 1.52%); type: functional
DU-145 [22] = assay: Induction of apoptosis in human DU145 cells assessed as viable cells at 0.5 uM after 48 hrs by annexin V-FITC/propidium iodide staining-based flow cytometric analysis (reference value: 97.95%); type: functional; settings: DU-145, 48 h, read-out: Activity
DU-145 [23] = assay: Induction of apoptosis in human DU145 cells assessed as viable cells at 1 uM after 48 hrs by annexin V-FITC/propidium iodide staining-based flow cytometric analysis (reference value: 97.95%); type: functional; settings: DU-145, 48 h, read-out: Activity
DU-145 [24] = assay: Induction of apoptosis in human DU145 cells assessed as early apoptotic cells at 0.5 uM after 48 hrs by annexin V-FITC/propidium iodide staining-based flow cytometric analysis (reference value: 0.43%); type: functional
DU-145 [25] = assay: Induction of apoptosis in human DU145 cells assessed as early apoptotic cells at 1 uM after 48 hrs by annexin V-FITC/propidium iodide staining-based flow cytometric analysis (reference value: 0.43%); type: functional

Structure (SMILES): Cn1c2ccccc2c2cc(CN)nc(-c3ccc(C(F)(F)F)cc3)c21
IC50 (A549): 19.2 µM | IC50 (MCF7): 11.7 µM | IC50 (DU-145 [1]): 7.76 µM | IC50 (HeLa): 15.1 µM

Structure (SMILES): COc1ccc(-c2nc(CNC(=S)SC)cc3c2[nH]c2ccccc23)cc1
IC50 (A549): 7.94 µM | IC50 (MCF7): 8.51 µM | IC50 (DU-145 [1]): 1.14 µM | IC50 (HeLa): 7.78 µM

Structure (SMILES): CSC(=S)NCc1cc2c([nH]c3ccccc32)c(-c2ccc(C(F)(F)F)cc2)n1
IC50 (A549): 16.9 µM | IC50 (MCF7): 15.8 µM | IC50 (DU-145 [1]): 9.54 µM | IC50 (HeLa): 12.6 µM

Structure (SMILES): COc1cc([C@@H]2c3cc4c(cc3[C@@H](O[C@@H]3O[C@@H]5CO[C@@H](C)O[C@H]5[C@H](O)[C@H]3O)[C@H]3COC(=O)[C@H]23)OCO4)cc(OC)c1O
Activity [2]: Active

Structure (SMILES): NCc1cc2c([nH]c3ccccc32)c(-c2ccc(C(F)(F)F)cc2)n1
IC50 (A549): 15.8 µM | IC50 (MCF7): 12 µM | IC50 (DU-145 [1]): 9.12 µM | IC50 (HeLa): 15.8 µM

Structure (SMILES): Cn1c2ccccc2c2cc(CNC(=S)SCc3ccccc3)nc(-c3ccc(C(F)(F)F)cc3)c21
IC50 (A549): 5.12 µM | IC50 (MCF7): 4.31 µM | IC50 (DU-145 [1]): 2.08 µM | IC50 (HeLa): 4.78 µM

Structure (SMILES): CSC(=S)NCc1cc2c3ccccc3n(C)c2c(-c2ccc(F)cc2)n1
IC50 (A549): 5.62 µM | IC50 (MCF7): 1.86 µM | IC50 (DU-145 [1]): 1.45 µM | IC50 (HeLa): 2.39 µM

Structure (SMILES): C=CCSC(=S)NCc1cc2c([nH]c3ccccc32)c(-c2ccc(F)cc2)n1
IC50 (A549): 16.7 µM | IC50 (MCF7): 6.6 µM | IC50 (DU-145 [1]): 3.98 µM | IC50 (HeLa): 4.46 µM

Structure (SMILES): NCc1cc2c([nH]c3ccccc32)c(-c2ccc(F)cc2)n1
IC50 (A549): 21.1 µM | IC50 (MCF7): 17.9 µM | IC50 (DU-145 [1]): 13.8 µM | IC50 (HeLa): 22.5 µM

Structure (SMILES): COc1ccc(-c2nc(CNC(=S)SCc3ccccc3)cc3c4ccccc4n(C)c23)cc1
IC50 (A549): 9.12 µM | IC50 (MCF7): 3.36 µM | IC50 (DU-145 [1]): 6.91 µM | IC50 (HeLa): 13.8 µM

Structure (SMILES): Cn1c2ccccc2c2cc(CN)nc(-c3ccc(F)cc3)c21
IC50 (A549): 19.5 µM | IC50 (MCF7): 16.6 µM | IC50 (DU-145 [1]): 10 µM | IC50 (HeLa): 20.5 µM

Activity (Calf thymus DNA [5]): Active | Activity (Calf thymus DNA [6]): Active | Activity (Calf thymus DNA [7]): Active | Activity (Calf thymus DNA [8]): Active | Activity (Calf thymus DNA [9]): Active
Structure (SMILES): CSC(=S)NCc1cc2c3ccccc3n(C)c2c(-c2ccc(C(F)(F)F)cc2)n1
Activity (DU-145 [3]): Active | Activity (DU-145 [4]): Active | Activity [2]: Active | IC50 (A549): 3.54 µM | IC50 (MCF7): 1.09 µM | IC50 (DU-145 [1]): 0.79 µM | IC50 (HeLa): 1.47 µM | Activity (DU-145 [10]): 10.12% | Activity (DU-145 [11]): 18.6% | Activity (DU-145 [12]): 78.9% | Activity (DU-145 [13]): 70.81% | Activity (DU-145 [14]): 5.18% | Activity (DU-145 [15]): 5.31% | Activity (DU-145 [16]): 3.73% | Activity (DU-145 [17]): 5.36% | Activity (DU-145 [18]): 0.93% | Activity (DU-145 [19]): 1.65% | Activity (DU-145 [20]): 13.7% | Activity (DU-145 [21]): 21.19% | viability at 0.5 µM (DU-145 [22]): 81.5% | viability at 1 µM (DU-145 [23]): 75% | Activity (DU-145 [24]): 3.82% | Activity (DU-145 [25]): 2.18%

Structure (SMILES): COc1cc(-c2nc(CNC(=S)SC)cc3c4ccccc4n(C)c23)cc(OC)c1OC
IC50 (A549): 12.5 µM | IC50 (MCF7): 15.2 µM | IC50 (DU-145 [1]): 6.16 µM | IC50 (HeLa): 16.9 µM

Structure (SMILES): Fc1ccc(-c2nc(CNC(=S)SCc3ccccc3)cc3c2[nH]c2ccccc23)cc1
IC50 (A549): 39.8 µM | IC50 (MCF7): 7.41 µM | IC50 (DU-145 [1]): 3.71 µM | IC50 (HeLa): 3.81 µM

Structure (SMILES): COc1ccc(-c2nc(CN)cc3c4ccccc4n(C)c23)cc1
IC50 (A549): 20.1 µM | IC50 (MCF7): 16.6 µM | IC50 (DU-145 [1]): 12.8 µM | IC50 (HeLa): 14.8 µM

Structure (SMILES): C=CCSC(=S)NCc1cc2c([nH]c3ccccc32)c(-c2ccc(OC)cc2)n1
IC50 (A549): 51.4 µM | IC50 (MCF7): 38.8 µM | IC50 (DU-145 [1]): 46.7 µM | IC50 (HeLa): 59.1 µM
